The values that follow come from PMC7227796 (ACS chemical neuroscience, 2020).

Where two headings read alike, the source gives them in different places. Marks after values point to notes of the source that are not given here.

The target in one assay is native AMPA receptors. Put plainly: Radioligand binding at native AMPA receptors. The note with it: rat synaptosomes, [3H]AMPA; for IC50: read-out: AMPA IC50, native iGluRs (synaptosomes). The gist of the method:
(§1)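 Rat cortical synaptosomal membranes were labelled with 5 nM [3H]AMPA (AMPA), 5 nM [3H]KA (KA) or [3H]CGP39653 (NMDA). Test compound was run at 12–16 concentrations in triplicate, with three to six independent experiments. Cpm were fitted by nonlinear regression. Values are reported as pIC50 for AMPA and KA and as pKi for NMDA, each as mean with SEM.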

In another assay the target is native KA receptors. As to the kind of experiment: Radioligand binding at native KA receptors. The note with it: rat synaptosomes, [3H]KA. The gist of the method:
as §1

The target in a further assay is native NMDA receptors. Put plainly: Radioligand binding at native NMDA receptors. Also noted: species or system rat. The note with it: rat synaptosomes, [3H]CGP-39653; for Ki: read-out: NMDA Ki, native iGluRs (synaptosomes). The gist of the method: as §1
A further assay deals with GluK2 (Rattus norvegicus, UniProt P42260). Put plainly: Radioligand binding at recombinant homomeric GluK2. The note with it: for GluK2 % specific binding (Table 5): mean ± SD, ligand concentration not given. The gist of the method:
(§2)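 Membranes from sf9 cells expressing rat homomeric GluK1, GluK2 or GluK3 were incubated in 50 mM Tris-HCl, pH 7.1, for 2 h at 4 °C. Radioligand was [3H]-(S)-NF608 for GluK1 and [3H]kainic acid for GluK2 and GluK3. Samples were filtered on GF/B, washed twice with ice-cold buffer, dried for 1 h at 70 °C and counted by scintillation. Ki came from 12–16-point triplicate curves. Single-point % specific binding is mean ± SD of three experiments, at 10 μM test compound where stated.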

The next assay deals with GluK3 (Rattus norvegicus, UniProt P42264). As to the kind of experiment: Radioligand binding at recombinant homomeric GluK3. Particulars: for GluK3 % specific binding (Table 5): mean ± SD, ligand concentration not given. The method, boiled down: as §2
Chain of GluK3 (P42264 32-919): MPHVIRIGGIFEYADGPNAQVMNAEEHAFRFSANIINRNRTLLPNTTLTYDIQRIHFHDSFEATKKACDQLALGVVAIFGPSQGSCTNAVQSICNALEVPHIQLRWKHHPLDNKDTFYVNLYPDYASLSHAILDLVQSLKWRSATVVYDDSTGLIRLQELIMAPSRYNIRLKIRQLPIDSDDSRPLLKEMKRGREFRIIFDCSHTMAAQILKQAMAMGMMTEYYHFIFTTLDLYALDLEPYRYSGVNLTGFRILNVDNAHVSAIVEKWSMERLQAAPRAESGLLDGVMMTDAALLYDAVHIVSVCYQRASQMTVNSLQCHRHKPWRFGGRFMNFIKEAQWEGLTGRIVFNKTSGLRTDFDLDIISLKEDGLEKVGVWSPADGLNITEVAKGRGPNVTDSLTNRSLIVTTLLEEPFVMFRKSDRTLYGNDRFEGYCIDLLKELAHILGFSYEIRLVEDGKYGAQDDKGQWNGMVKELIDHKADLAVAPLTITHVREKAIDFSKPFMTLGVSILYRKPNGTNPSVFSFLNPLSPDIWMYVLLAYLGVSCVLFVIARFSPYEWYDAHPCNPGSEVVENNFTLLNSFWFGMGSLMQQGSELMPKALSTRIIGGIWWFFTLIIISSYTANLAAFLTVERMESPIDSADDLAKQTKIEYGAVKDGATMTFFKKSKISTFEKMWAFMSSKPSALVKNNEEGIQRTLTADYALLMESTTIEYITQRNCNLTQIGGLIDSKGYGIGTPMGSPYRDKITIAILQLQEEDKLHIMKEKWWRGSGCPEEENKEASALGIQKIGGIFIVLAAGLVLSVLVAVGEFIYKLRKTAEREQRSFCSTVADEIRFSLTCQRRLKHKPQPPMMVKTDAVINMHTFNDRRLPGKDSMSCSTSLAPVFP
The target of a further assay is GluK1 (Rattus norvegicus, UniProt P22756). As to the kind of experiment: Radioligand binding at recombinant homomeric GluK1. The note with it: for GluK1 % specific binding (Table 5): [3H]NF608, mean ± SD, ligand concentration not given. The method, boiled down: as §2
Chain of GluK1 (P22756 31-920 isoform P22756-4 limits assumed): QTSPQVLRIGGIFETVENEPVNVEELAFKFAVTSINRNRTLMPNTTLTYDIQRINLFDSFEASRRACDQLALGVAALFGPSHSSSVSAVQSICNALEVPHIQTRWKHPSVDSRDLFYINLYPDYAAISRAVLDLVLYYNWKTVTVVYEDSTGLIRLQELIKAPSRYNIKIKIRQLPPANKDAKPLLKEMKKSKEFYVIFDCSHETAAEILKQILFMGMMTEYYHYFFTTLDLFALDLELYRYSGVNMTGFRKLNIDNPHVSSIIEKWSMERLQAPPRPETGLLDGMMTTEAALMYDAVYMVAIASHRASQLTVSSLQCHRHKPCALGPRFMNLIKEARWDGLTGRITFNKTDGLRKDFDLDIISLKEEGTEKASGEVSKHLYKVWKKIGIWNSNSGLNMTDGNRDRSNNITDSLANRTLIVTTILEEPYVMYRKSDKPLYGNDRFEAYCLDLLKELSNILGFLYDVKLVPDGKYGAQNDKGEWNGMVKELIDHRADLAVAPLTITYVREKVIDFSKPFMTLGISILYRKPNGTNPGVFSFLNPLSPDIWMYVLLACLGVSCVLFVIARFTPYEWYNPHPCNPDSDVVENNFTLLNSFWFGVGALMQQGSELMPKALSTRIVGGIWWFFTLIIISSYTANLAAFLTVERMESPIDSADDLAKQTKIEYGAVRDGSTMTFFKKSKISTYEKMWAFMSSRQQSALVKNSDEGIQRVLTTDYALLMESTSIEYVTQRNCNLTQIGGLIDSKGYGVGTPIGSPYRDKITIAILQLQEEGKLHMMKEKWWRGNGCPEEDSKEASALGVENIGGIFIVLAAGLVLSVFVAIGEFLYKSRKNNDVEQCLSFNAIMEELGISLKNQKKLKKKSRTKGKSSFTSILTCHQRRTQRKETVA
The mark [1] stands for this setting: read-out: GluK2 Ki, cloned homomeric iGluRs, [3H]KA, mean ± SEM.
Where [2] appears, read: read-out: GluK3 Ki, cloned homomeric iGluRs, [3H]KA, mean ± SEM.
[3] abbreviates: 10 μM ligand concentration, [3H]KA, mean ± SD (Tables 2, 4).

Chain of GluK2 (P42260 32-908): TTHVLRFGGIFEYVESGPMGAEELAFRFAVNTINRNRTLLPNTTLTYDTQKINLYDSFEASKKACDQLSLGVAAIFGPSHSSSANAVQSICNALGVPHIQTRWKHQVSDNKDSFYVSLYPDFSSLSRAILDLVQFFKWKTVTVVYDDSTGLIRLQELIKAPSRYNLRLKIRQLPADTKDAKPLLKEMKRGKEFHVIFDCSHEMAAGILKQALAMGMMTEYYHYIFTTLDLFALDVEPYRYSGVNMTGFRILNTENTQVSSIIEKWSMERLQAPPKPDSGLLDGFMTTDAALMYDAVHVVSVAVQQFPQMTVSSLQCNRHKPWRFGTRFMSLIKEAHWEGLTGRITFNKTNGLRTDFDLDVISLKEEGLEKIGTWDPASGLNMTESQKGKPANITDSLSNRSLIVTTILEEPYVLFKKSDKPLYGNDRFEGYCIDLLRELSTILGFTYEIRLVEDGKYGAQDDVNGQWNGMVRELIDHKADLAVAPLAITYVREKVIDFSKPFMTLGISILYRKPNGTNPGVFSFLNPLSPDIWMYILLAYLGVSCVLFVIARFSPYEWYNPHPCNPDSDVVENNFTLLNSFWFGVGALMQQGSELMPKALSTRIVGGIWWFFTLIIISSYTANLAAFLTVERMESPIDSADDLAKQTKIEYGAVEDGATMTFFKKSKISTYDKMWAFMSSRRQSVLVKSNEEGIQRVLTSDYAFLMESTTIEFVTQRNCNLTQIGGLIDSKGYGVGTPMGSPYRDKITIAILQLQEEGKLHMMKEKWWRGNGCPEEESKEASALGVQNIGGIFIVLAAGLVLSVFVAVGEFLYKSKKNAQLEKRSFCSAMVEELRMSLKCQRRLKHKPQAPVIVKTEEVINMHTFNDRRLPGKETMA

For the compound `Cl.Cl.Nc1cc(C(=O)O)cc([C@H]2CCN[C@@H]2C(=O)O)c1` (racemic) [(±)-5j, (±)-2,3-trans-(3-Amino-5-carboxyphenyl)pyrrolidine-2-carboxylic acid dihydrochloride], on native AMPA receptors, the “AMPA pIC50 with SEM (in brackets)” value is given as 4.29±0.07 and the IC50 came to 52 µM. At native KA receptors, the “KA IC50, native iGluRs (synaptosomes)” value stood at 86 µM and the “KA pIC50 with SEM (in brackets)” value is given as 4.07±0.04. Further, on native NMDA receptors, the “NMDA pKi with SEM (in brackets)” value came out at 4.87±0.05 and the Ki was determined as 14 µM. In addition, at GluK2 (setting [1]), the Ki was greater than 100 µM. The Ki at GluK3 (setting [2]) was found to be 19.3 ± 0.9 µM.
`Cc1ccc(S(=O)(=O)Nc2cc(C(=O)O)cc([C@H]3CCN[C@@H]3C(=O)O)c2)cc1.Cl` (racemic) [(±)-5k, (±)-2,3-trans-(3-Carboxy-5-((4-methylphenyl)sulfonamido)phenyl)pyrrolidine-2-carboxylic acid hydrochloride]: on native AMPA receptors, the “AMPA pIC50 with SEM (in brackets)” value stood at 4.65±0.09. On native AMPA receptors, the IC50 stood at 23 µM. Also, on native KA receptors, the “KA IC50, native iGluRs (synaptosomes)” value is greater than 100 µM. Also, at native NMDA receptors, the “NMDA pKi with SEM (in brackets)” value was 4.82±0.03. Also, the Ki at native NMDA receptors turned out to be 15 µM; on GluK2 (setting [1]) it was 19 µM; on GluK3 (setting [2]), 10.9 ± 0.5 µM.
As for `Cl.O=C(O)c1cc(NS(=O)(=O)c2ccccn2)cc([C@H]2CCN[C@@H]2C(=O)O)c1` (racemic) [(±)-5l, (±)-2,3-trans-3-(3-Carboxy-5-(pyridine-2-sulfonamido)phenyl)pyrrolidine-2-carboxylic acid hydrochloride], at native AMPA receptors, the “AMPA pIC50 with SEM (in brackets)” value is recorded as 4.57±0.04 and the IC50 was found to be 27 µM. For the same compound, the “KA IC50, native iGluRs (synaptosomes)” value at native KA receptors was greater than 100 µM. Moreover, on native NMDA receptors, the “NMDA pKi with SEM (in brackets)” value was 4.46±0.08 and the Ki worked out at 36 µM. For the same compound, the Ki on GluK2 (setting [1]) is roughly 100 µM. Further, at GluK3 (setting [2]), the Ki came to 14 ± 0.9 µM.
With `Cl.O=C(O)c1cc(NC(=O)c2ccccc2)cc([C@H]2CCN[C@@H]2C(=O)O)c1` (racemic) [(±)-5m, (±)-2,3-trans-3-(3-Benzamido-5-carboxyphenyl)pyrrolidine-2-carboxylic acid hydrochloride], on native AMPA receptors, the “AMPA pIC50 with SEM (in brackets)” value is on record as 4.63±0.04 and the half-maximal inhibitory concentration (IC50) was 24 µM. On native KA receptors, the “KA IC50, native iGluRs (synaptosomes)” value turned out to be 16 µM and the “KA pIC50 with SEM (in brackets)” value is 4.81±0.03. Also, at native NMDA receptors, the “NMDA pKi with SEM (in brackets)” value is 5.16±0.04 and the Ki is 6.9 µM. The inhibition constant Ki on GluK2 (setting [1]) was roughly 100 µM. Also, at GluK3 (setting [2]), the inhibitory constant (Ki) came out at 3.95 ± 0.2 µM.
For the compound `Cl.O=C(O)c1cc(Br)cc([C@H]2CCN[C@@H]2C(=O)O)c1` [5b, (2S,3R)-3-(3-Bromo-5-carboxyphenyl)pyrrolidine-2-carboxylic acid hydrochloride], the “AMPA pIC50 with SEM (in brackets)” value at native AMPA receptors is recorded as 4.60 ± 0.04. For the same compound, the 50% inhibitory concentration (IC50) at native AMPA receptors was found to be 26 µM. Besides, the “KA IC50, native iGluRs (synaptosomes)” value on native KA receptors was determined as 10 µM. Besides, the “KA pIC50 with SEM (in brackets)” value at native KA receptors stood at 4.99 ± 0.04. Further, the “NMDA pKi with SEM (in brackets)” value at native NMDA receptors is given as 5.63 ±0.05. For the same compound, the Ki on native NMDA receptors was 2.4 µM; at GluK1, 5.88 ± 0.6 µM; at GluK2, greater than 100 µM; at GluK3, 2.42 ± 0.11 µM.
For `Cl.O=C(O)c1cc([C@H]2CCN[C@@H]2C(=O)O)cc(Br)c1Cl` [6a, (2S,3R)-3-(3-Bromo-5-carboxy-4-chlorophenyl)pyrrolidine-2-carboxylic acid hydrochloride], the IC50 on native AMPA receptors is greater than 100 µM. Besides, the “KA IC50, native iGluRs (synaptosomes)” value at native KA receptors is greater than 100 µM. In addition, the Ki on native NMDA receptors is 1 to 10 µM; at GluK1, no less than 100 µM; at GluK2 it was no less than 100 µM; on GluK3 it was no less than 100 µM.
With `CNCC[C@@H]1CN[C@H](C(=O)O)[C@H]1c1cccc(C(=O)O)c1` [9b, (2S,3R,4S)-3-(3-Carboxyphenyl)-4-(2-(methylamino)ethyl)pyrrolidine-2-carboxylic acid], the “AMPA pIC50 with SEM (in brackets)” value on native AMPA receptors came to 4.16 ± 0.02. Further, the IC50 at native AMPA receptors is 69 µM. Besides, the “KA IC50, native iGluRs (synaptosomes)” value on native KA receptors is greater than 100 µM. The Ki on native NMDA receptors is greater than 100 µM; at GluK1 it was roughly 10 µM; at GluK2 it was greater than 100 µM; on GluK3, greater than 100 µM. Further, the “GluK1 % specific binding (Table 5)” value on GluK1 turned out to be 50 ± 6%. For the same compound, the “GluK2 % specific binding (Table 5)” value at GluK2 ([3H]KA) worked out at 99 ± 6%. Further, the “GluK3 % specific binding (Table 5)” value on GluK3 ([3H]KA) was 83 ± 6%.
As for `O=C(O)c1cccc([C@H]2[C@H](CCNCc3ccccc3)CN[C@@H]2C(=O)O)c1` [9c, (2S,3R,4S)-4-(2-(Benzylamino)ethyl)-3-(3-carboxyphenyl)pyrrolidine-2-carboxylic acid], the “AMPA pIC50 with SEM (in brackets)” value on native AMPA receptors came out at 4.83 ± 0.05. Moreover, the IC50 on native AMPA receptors is 15 µM. For the same compound, the Ki on native NMDA receptors was greater than 100 µM; on GluK1 it was 2.98 ± 0.96 µM; at GluK2, greater than 100 µM; on GluK3, 2.46 ± 0.54 µM. In addition, the “GluK2 % specific binding (Table 5)” value at GluK2 ([3H]KA) worked out at 86 ± 6%.
For `O=C(O)c1cccc([C@H]2[C@H](CCO)CN[C@@H]2C(=O)O)c1` [9d, (2S,3R,4S)-3-(3-Carboxyphenyl)-4-(2-hydroxyethyl)pyrrolidine-2-carboxylic acid], at native AMPA receptors, the “AMPA pIC50 with SEM (in brackets)” value was found to be 4.47 ± 0.007 and the IC50 is 35 µM. At native KA receptors, the “KA IC50, native iGluRs (synaptosomes)” value was found to be 13 µM and the “KA pIC50 with SEM (in brackets)” value is given as 4.89 ± 0.3. In addition, at native NMDA receptors, the “NMDA pKi with SEM (in brackets)” value was 4.22 ± 0.03 and the inhibitory constant (Ki) worked out at 61 µM. Moreover, on GluK1, the inhibition constant Ki was greater than 10 µM and the “GluK1 % specific binding (Table 5)” value stood at 60 ± 6%. The Ki on GluK2 was greater than 100 µM. Moreover, the “GluK2 % specific binding (Table 5)” value on GluK2 ([3H]KA) was determined as 93 ± 7%. Besides, the Ki on GluK3 is greater than 10 µM. In addition, the “GluK3 % specific binding (Table 5)” value at GluK3 ([3H]KA) is reported as 57 ± 2%.
Regarding `Cl.O=C(O)C[C@@H]1CN[C@H](C(=O)O)[C@H]1c1cccc(C(=O)O)c1` [9e, (2S,3R,4S)-4-(Carboxymethyl)-3-(3-carboxyphenyl)pyrrolidine-2-carboxylic acid hydrochloride], the IC50 at native AMPA receptors is greater than 100 µM. On native KA receptors, the “KA IC50, native iGluRs (synaptosomes)” value was greater than 100 µM. In addition, the Ki at native NMDA receptors, at GluK1, on GluK2 and at GluK3 was greater than 100 µM throughout. Also, at GluK1, the “GluK1 % specific binding (Table 5)” value is 93 ± 3%. For the same compound, on GluK2 ([3H]KA), the “GluK2 % specific binding (Table 5)” value worked out at 97 ± 7%. In addition, the “GluK3 % specific binding (Table 5)” value at GluK3 ([3H]KA) is reported as 95 ± 3%.
Consider “(2S,3R)-3-(4-Amino-3-carboxyphenyl)pyrrolidine-2-carboxylic acid dihydrochloride [4g]”, for which the IC50 at native AMPA receptors is greater than 100 µM. On native KA receptors, the “KA IC50, native iGluRs (synaptosomes)” value is greater than 100 µM. Also, on native NMDA receptors, the Ki was greater than 100 µM. Moreover, on GluK1 (10 μM ligand concentration, [3H]NF608, mean ± SD (Table 2)), the “GluK1 % specific binding” value was “(70 ± 16)^d %”. Besides, the “GluK2 % specific binding” value on GluK2 (setting [3]) is reported as “(77 ± 5)^d %”. Moreover, at GluK3 (setting [3]), the “GluK3 % specific binding” value is “(64 ± 4)^d %”.

Usually IC50 stands for the concentration needed to halve the response being measured. Usually Ki stands for the equilibrium dissociation constant of an inhibitor or competing ligand from its target.
